Results as given in ChEMBL document CHEMBL4689842, “EUbOPEN Chemogenomics Library wave 1” (2021).

Tested on: U2OS
Assay: Multiplex assay against U2OS
Assay type: toxicity, cell-based
Settings: human
In short: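 Live cells were stained at seeding with Hoechst33342, BioTracker Green Microtubule Cytoskeleton Dye, MitoTracker Red and Annexin V Alexa Fluor 680, then imaged on a CQ1 microscope at 37°C and 5% CO2 after compound addition. CellPathfinder machine-learning gating split cells into Hoechst high-intensity objects or normal cells. Normal cells were split into healthy, pyknosed or fragmented nuclei, and pyknosed cells into mitotic or apoptotic. Tubulin, mitochondrial-mass and membrane-permeability phenotypes are per cents of healthy-nucleus cells.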

[1] = 12 h, 1 µM, compound concentration 1 uM, replicate 1
[2] = 12 h, 1 µM, compound concentration 1 uM, replicate 2
[3] = 12 h, 10 µM, compound concentration 10 uM, replicate 1
[4] = 12 h, 10 µM, compound concentration 10 uM, replicate 2
[5] = 24 h, 1 µM, compound concentration 1 uM, replicate 1
[6] = 24 h, 1 µM, compound concentration 1 uM, replicate 2
[7] = 24 h, 10 µM, compound concentration 10 uM, replicate 1
[8] = 24 h, 10 µM, compound concentration 10 uM, replicate 2
[9] = 48 h, 1 µM, compound concentration 1 uM, replicate 1
[10] = 48 h, 1 µM, compound concentration 1 uM, replicate 2
[11] = 48 h, 10 µM, compound concentration 10 uM, replicate 1
[12] = 48 h, 10 µM, compound concentration 10 uM, replicate 2

## CC(C)c1noc(N2CCC(COc3ccc(-c4ccc(S(C)(=O)=O)cc4)nc3)CC2)n1 [GSK-1292263]
[1]
  Population Apoptotic (%): 58%
  Population Fragmented Nuclei (%): 25%
  Population Healthy Nuclei (%): 64%
  Population Hoechst High Intensity Objects (%): 17%
  Population Membrane Permeable-Phenotype (%): 5%
  Population Mitochondria Different-Phenotype (%): 10%
  Population Mitotic Cells (%): 41%
  Population Normal (%): 82%
  Population Pyknosed Nuclei (%): 10%
  Population Tubulin-Different-Phenotype (%): 10%
  Total Cell Count: 304
[2]
  Population Apoptotic (%): 50%
  Population Fragmented Nuclei (%): 12%
  Population Healthy Nuclei (%): 85%
  Population Hoechst High Intensity Objects (%): 2%
  Population Membrane Permeable-Phenotype (%): 3%
  Population Mitochondria Different-Phenotype (%): 4%
  Population Mitotic Cells (%): 50%
  Population Normal (%): 97%
  Population Pyknosed Nuclei (%): 2%
  Population Tubulin-Different-Phenotype (%): 9%
  Total Cell Count: 89
[3]
  Population Apoptotic (%): 54%
  Population Fragmented Nuclei (%): 16%
  Population Healthy Nuclei (%): 67%
  Population Hoechst High Intensity Objects (%): 7%
  Population Membrane Permeable-Phenotype (%): 12%
  Population Mitochondria Different-Phenotype (%): 18%
  Population Mitotic Cells (%): 45%
  Population Normal (%): 92%
  Population Pyknosed Nuclei (%): 15%
  Population Tubulin-Different-Phenotype (%): 33%
  Total Cell Count: 141
[4]
  Population Apoptotic (%): 42%
  Population Fragmented Nuclei (%): 5%
  Population Healthy Nuclei (%): 83%
  Population Hoechst High Intensity Objects (%): 5%
  Population Membrane Permeable-Phenotype (%): 3%
  Population Mitochondria Different-Phenotype (%): 10%
  Population Mitotic Cells (%): 57%
  Population Normal (%): 94%
  Population Pyknosed Nuclei (%): 10%
  Population Tubulin-Different-Phenotype (%): 15%
  Total Cell Count: 76
[5]
  Population Apoptotic (%): 50%
  Population Fragmented Nuclei (%): 17%
  Population Healthy Nuclei (%): 73%
  Population Hoechst High Intensity Objects (%): 15%
  Population Membrane Permeable-Phenotype (%): 5%
  Population Mitochondria Different-Phenotype (%): 11%
  Population Mitotic Cells (%): 50%
  Population Normal (%): 84%
  Population Pyknosed Nuclei (%): 8%
  Population Tubulin-Different-Phenotype (%): 5%
  Total Cell Count: 334
[6]
  Population Apoptotic (%): 0%
  Population Fragmented Nuclei (%): 14%
  Population Healthy Nuclei (%): 83%
  Population Hoechst High Intensity Objects (%): 2%
  Population Membrane Permeable-Phenotype (%): 2%
  Population Mitochondria Different-Phenotype (%): 10%
  Population Mitotic Cells (%): 100%
  Population Normal (%): 97%
  Population Pyknosed Nuclei (%): 2%
  Population Tubulin-Different-Phenotype (%): 13%
  Total Cell Count: 103
[7]
  Population Apoptotic (%): 40%
  Population Fragmented Nuclei (%): 20%
  Population Healthy Nuclei (%): 67%
  Population Hoechst High Intensity Objects (%): 7%
  Population Membrane Permeable-Phenotype (%): 9%
  Population Mitochondria Different-Phenotype (%): 14%
  Population Mitotic Cells (%): 60%
  Population Normal (%): 92%
  Population Pyknosed Nuclei (%): 12%
  Population Tubulin-Different-Phenotype (%): 14%
  Total Cell Count: 168
[8]
  Population Apoptotic (%): 36%
  Population Fragmented Nuclei (%): 7%
  Population Healthy Nuclei (%): 79%
  Population Hoechst High Intensity Objects (%): 4%
  Population Membrane Permeable-Phenotype (%): 7%
  Population Mitochondria Different-Phenotype (%): 12%
  Population Mitotic Cells (%): 63%
  Population Normal (%): 95%
  Population Pyknosed Nuclei (%): 13%
  Population Tubulin-Different-Phenotype (%): 7%
  Total Cell Count: 91
[9]
  Population Apoptotic (%): 42%
  Population Healthy Nuclei (%): 79%
  Population Hoechst High Intensity Objects (%): 9%
  Population Membrane Permeable-Phenotype (%): 2%
  Population Mitochondria Different-Phenotype (%): 12%
  Population Mitotic Cells (%): 57%
  Population Normal (%): 90%
  Population Pyknosed Nuclei (%): 9%
  Population Tubulin-Different-Phenotype (%): 8%
  Total Cell Count: 406
[10]
  Population Apoptotic (%): 25%
  Population Fragmented Nuclei (%): 11%
  Population Healthy Nuclei (%): 85%
  Population Hoechst High Intensity Objects (%): 0%
  Population Membrane Permeable-Phenotype (%): 4%
  Population Mitochondria Different-Phenotype (%): 13%
  Population Mitotic Cells (%): 75%
  Population Normal (%): 100%
  Population Pyknosed Nuclei (%): 3%
  Population Tubulin-Different-Phenotype (%): 12%
  Total Cell Count: 136
[11]
  Population Apoptotic (%): 60%
  Population Fragmented Nuclei (%): 14%
  Population Healthy Nuclei (%): 76%
  Population Hoechst High Intensity Objects (%): 8%
  Population Mitotic Cells (%): 40%
  Population Normal (%): 91%
  Population Pyknosed Nuclei (%): 9%
  Population Tubulin-Different-Phenotype (%): 9%
  Total Cell Count: 231
[12]
  Population Apoptotic (%): 23%
  Population Fragmented Nuclei (%): 5%
  Population Healthy Nuclei (%): 80%
  Population Hoechst High Intensity Objects (%): 2%
  Population Membrane Permeable-Phenotype (%): 6%
  Population Mitochondria Different-Phenotype (%): 13%
  Population Mitotic Cells (%): 76%
  Population Normal (%): 97%
  Population Pyknosed Nuclei (%): 14%
  Population Tubulin-Different-Phenotype (%): 7%
  Total Cell Count: 130
